Measured values from ChEMBL document CHEMBL3758168, “Hybrid triazoles: Design and synthesis as potential dual inhibitor of growth and efflux inhibition in tuberculosis” (Eur J Med Chem, 2016).
Converted amounts (≈) assume the structure as drawn.

Key:
[1] = test system: Mycolicibacterium smegmatis; assay: Anti-tubercular activity against Mycobacterium smegmatis MC2 155 ATCC 700084 after 3 days by microdilution method; assay type: functional; conditions: MC2 155 ATCC 700084, 72 h
Procedure, shortened: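 M. smegmatis mc2155 grown in MB7H9 + 10% OADC at 37 °C with shaking to OD600 0.8. Inoculum set to 0.5 McFarland, diluted 1:100, and mixed 1:1 with two-fold serial dilutions in MB7H9. Plates incubated 3 days at 37 °C with growth and sterility controls. MIC taken as the lowest concentration with no visible growth.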

[2] = Cytotoxicity against human MDM assessed as cell viability after 3 days by Alamar blue dye-based fluorocytometric analysis relative to control; conditions: 72 h
[3] = test system: Mycobacterium tuberculosis; assay: Antibacterial activity against Mycobacterium tuberculosis H37Rv ATCC 27294T assessed as isoniazid MIC at 0.25 ug/ml after 7 days by microdilution checkerboard assay; assay type: functional; conditions: 168 h
Procedure, shortened: (§1)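 Two-dimensional checkerboard in H37Rv at 10^5 CFU/ml in MB7H9/OADC. Partner drug (amikacin, EtBr, isoniazid, ofloxacin or rifampin) two-fold serially diluted across columns 3-11. Test compound two-fold serially diluted down rows 2-6. Plates incubated 7 days at 37 °C, then MTT added overnight. […] Run in triplicate.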

[4] = test system: Mycobacterium tuberculosis; assay: Antibacterial activity against Mycobacterium tuberculosis H37Rv ATCC 27294T assessed as ethidium bromide MIC at 0.25 ug/ml after 7 days by microdilution checkerboard assay; assay type: functional; conditions: 168 h; procedure, shortened: as §1
[5] = test system: Mycobacterium tuberculosis; assay: Antibacterial activity against Mycobacterium tuberculosis H37Rv ATCC 27294T assessed as ethidium bromide MIC at 0.5 ug/ml after 7 days by microdilution checkerboard assay; assay type: functional; conditions: 168 h; procedure, shortened: as §1
[6] = test system: Mycobacterium tuberculosis; assay: Antibacterial activity against Mycobacterium tuberculosis H37Rv ATCC 27294T assessed as ethidium bromide MIC at 1 ug/ml after 7 days by microdilution checkerboard assay; assay type: functional; conditions: 168 h; procedure, shortened: as §1
[7] = test system: Mycobacterium tuberculosis; assay: Antibacterial activity against Mycobacterium tuberculosis H37Rv ATCC 27294T assessed as ethidium bromide MIC at 2 ug/ml after 7 days by microdilution checkerboard assay; assay type: functional; conditions: 168 h; procedure, shortened: as §1
[8] = test system: Mycobacterium tuberculosis; assay: Antibacterial activity against Mycobacterium tuberculosis H37Rv ATCC 27294T assessed as ethidium bromide MIC at 4 ug/ml after 7 days by microdilution checkerboard assay; assay type: functional; conditions: 168 h; procedure, shortened: as §1
[9] = test system: Mycobacterium tuberculosis; assay: Antibacterial activity against Mycobacterium tuberculosis H37Rv ATCC 27294T assessed as ethidium bromide MIC at 8 ug/ml after 7 days by microdilution checkerboard assay; assay type: functional; conditions: 168 h; procedure, shortened: as §1
[10] = test system: Mycobacterium tuberculosis; assay: Antibacterial activity against Mycobacterium tuberculosis H37Rv ATCC 27294T assessed as ethidium bromide MIC at 16 ug/ml after 7 days by microdilution checkerboard assay; assay type: functional; conditions: 168 h; procedure, shortened: as §1
[11] = test system: Mycobacterium tuberculosis; assay: Antibacterial activity against Mycobacterium tuberculosis H37Rv ATCC 27294T assessed as ofloxacin MIC at 0.25 ug/ml after 7 days by microdilution checkerboard assay; assay type: functional; conditions: 168 h; procedure, shortened: as §1
[12] = test system: Mycobacterium tuberculosis; assay: Antibacterial activity against Mycobacterium tuberculosis H37Rv ATCC 27294T assessed as ofloxacin MIC at 0.5 ug/ml after 7 days by microdilution checkerboard assay; assay type: functional; conditions: 168 h; procedure, shortened: as §1
[13] = test system: Mycobacterium tuberculosis; assay: Antibacterial activity against Mycobacterium tuberculosis H37Rv ATCC 27294T assessed as ofloxacin MIC at 1 ug/ml after 7 days by microdilution checkerboard assay; assay type: functional; conditions: 168 h; procedure, shortened: as §1
[14] = test system: Mycobacterium tuberculosis; assay: Antibacterial activity against Mycobacterium tuberculosis H37Rv ATCC 27294T assessed as ofloxacin MIC at 2 ug/ml after 7 days by microdilution checkerboard assay; assay type: functional; conditions: 168 h; procedure, shortened: as §1
[15] = test system: Mycobacterium tuberculosis; assay: Antibacterial activity against Mycobacterium tuberculosis H37Rv ATCC 27294T assessed as ofloxacin MIC at 4 ug/ml after 7 days by microdilution checkerboard assay; assay type: functional; conditions: 168 h; procedure, shortened: as §1
[16] = test system: Mycobacterium tuberculosis; assay: Antibacterial activity against Mycobacterium tuberculosis H37Rv ATCC 27294T assessed as ofloxacin MIC at 8 ug/ml after 7 days by microdilution checkerboard assay; assay type: functional; conditions: 168 h; procedure, shortened: as §1
[17] = test system: Mycobacterium tuberculosis; assay: Antibacterial activity against Mycobacterium tuberculosis H37Rv ATCC 27294T assessed as ofloxacin MIC at 16 ug/ml after 7 days by microdilution checkerboard assay; assay type: functional; conditions: 168 h; procedure, shortened: as §1
[18] = test system: Mycobacterium tuberculosis; assay: Antibacterial activity against Mycobacterium tuberculosis H37Rv ATCC 27294T assessed as amikacin MIC at 0.25 ug/ml after 7 days by microdilution checkerboard assay; assay type: functional; conditions: 168 h; procedure, shortened: as §1
[19] = test system: Mycobacterium tuberculosis; assay: Antibacterial activity against Mycobacterium tuberculosis H37Rv ATCC 27294T assessed as amikacin MIC at 0.5 ug/ml after 7 days by microdilution checkerboard assay; assay type: functional; conditions: 168 h; procedure, shortened: as §1
[20] = test system: Mycobacterium tuberculosis; assay: Antibacterial activity against Mycobacterium tuberculosis H37Rv ATCC 27294T assessed as amikacin MIC at 1 ug/ml after 7 days by microdilution checkerboard assay; assay type: functional; conditions: 168 h; procedure, shortened: as §1
[21] = test system: Mycobacterium tuberculosis; assay: Antibacterial activity against Mycobacterium tuberculosis H37Rv ATCC 27294T assessed as amikacin MIC at 2 ug/ml after 7 days by microdilution checkerboard assay; assay type: functional; conditions: 168 h; procedure, shortened: as §1
[22] = test system: Mycobacterium tuberculosis; assay: Antibacterial activity against Mycobacterium tuberculosis H37Rv ATCC 27294T assessed as amikacin MIC at 4 ug/ml after 7 days by microdilution checkerboard assay; assay type: functional; conditions: 168 h; procedure, shortened: as §1
[23] = test system: Mycobacterium tuberculosis; assay: Anti-tubercular activity against Mycobacterium tuberculosis H37Rv ATCC 27294T after 7 days by mircodilution method; assay type: functional; conditions: 168 h
Procedure, shortened: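 H37Rv grown static in MB7H9 + 10% OADC at 37 °C to OD600 0.8, then diluted to about 10^5 cells/ml. Mixed 1:1 with two-fold serial dilutions in MB7H9/OADC and incubated 7 days at 37 °C. MTT added to final 2.5% and plates incubated overnight. MIC is the lowest concentration with no colour change. Run in triplicate.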

[24] = test system: Mycobacterium tuberculosis; assay: Antibacterial activity against Mycobacterium tuberculosis H37Rv ATCC 27294T assessed as isoniazid MIC at 16 ug/ml after 7 days by microdilution checkerboard assay; assay type: functional; conditions: 168 h; procedure, shortened: as §1
[25] = test system: Mycobacterium tuberculosis; assay: Antibacterial activity against Mycobacterium tuberculosis H37Rv ATCC 27294T assessed as isoniazid MIC at 8 ug/ml after 7 days by microdilution checkerboard assay; assay type: functional; conditions: 168 h; procedure, shortened: as §1
[26] = test system: Mycobacterium tuberculosis; assay: Antibacterial activity against Mycobacterium tuberculosis H37Rv ATCC 27294T assessed as isoniazid MIC at 4 ug/ml after 7 days by microdilution checkerboard; assay type: functional; conditions: 168 h; procedure, shortened: as §1
[27] = test system: Mycobacterium tuberculosis; assay: Antibacterial activity against Mycobacterium tuberculosis H37Rv ATCC 27294T assessed as isoniazid MIC at 2 ug/ml after 7 days by microdilution checkerboard assay; assay type: functional; conditions: 168 h; procedure, shortened: as §1
[28] = test system: Mycobacterium tuberculosis; assay: Antibacterial activity against Mycobacterium tuberculosis H37Rv ATCC 27294T assessed as isoniazid MIC at 1 ug/ml after 7 days by microdilution checkerboard assay; assay type: functional; conditions: 168 h; procedure, shortened: as §1
[29] = test system: Mycobacterium tuberculosis; assay: Antibacterial activity against Mycobacterium tuberculosis H37Rv ATCC 27294T assessed as isoniazid MIC at 0.5 ug/ml after 7 days by microdilution checkerboard assay; assay type: functional; conditions: 168 h; procedure, shortened: as §1
[30] = test system: Mycobacterium tuberculosis; assay: Antibacterial activity against Mycobacterium tuberculosis H37Rv ATCC 27294T assessed as amikacin MIC at 8 ug/ml after 7 days by microdilution checkerboard assay; assay type: functional; conditions: 168 h; procedure, shortened: as §1
[31] = test system: Mycobacterium tuberculosis; assay: Antibacterial activity against Mycobacterium tuberculosis H37Rv ATCC 27294T assessed as amikacin MIC at 16 ug/ml after 7 days by microdilution checkerboard assay; assay type: functional; conditions: 168 h; procedure, shortened: as §1
[32] = test system: Mycobacterium tuberculosis; assay: Antibacterial activity against Mycobacterium tuberculosis H37Rv ATCC 27294T assessed as rifampin MIC at 0.25 ug/ml after 7 days by microdilution checkerboard assay; assay type: functional; conditions: 168 h; procedure, shortened: as §1
[33] = test system: Mycobacterium tuberculosis; assay: Antibacterial activity against Mycobacterium tuberculosis H37Rv ATCC 27294T assessed as rifampin MIC at 0.5 ug/ml after 7 days by microdilution checkerboard assay; assay type: functional; conditions: 168 h
Procedure, shortened: (§2)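 M. tuberculosis H37Rv grown in MB7H9 + 10% OADC at 37 °C to OD600 0.8; plates inoculated at 10^5 CFU/ml. Rifampicin two-fold serially diluted across columns, test compound two-fold diluted down rows (two-dimensional checkerboard). Sealed, 37 °C for seven days, then MTT added and incubated overnight. MIC read as no colour change. Triplicate.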

[34] = test system: Mycobacterium tuberculosis; assay: Antibacterial activity against Mycobacterium tuberculosis H37Rv ATCC 27294T assessed as rifampin MIC at 1 ug/ml after 7 days by microdilution checkerboard assay; assay type: functional; conditions: 168 h; procedure, shortened: as §2
[35] = test system: Mycobacterium tuberculosis; assay: Antibacterial activity against Mycobacterium tuberculosis H37Rv ATCC 27294T assessed as rifampin MIC at 2 ug/ml after 7 days by microdilution checkerboard assay; assay type: functional; conditions: 168 h; procedure, shortened: as §2
[36] = test system: Mycobacterium tuberculosis; assay: Antibacterial activity against Mycobacterium tuberculosis H37Rv ATCC 27294T assessed as rifampin MIC at 4 ug/ml after 7 days by microdilution checkerboard assay; assay type: functional; conditions: 168 h; procedure, shortened: as §2
[37] = test system: Mycobacterium tuberculosis; assay: Antibacterial activity against Mycobacterium tuberculosis H37Rv ATCC 27294T assessed as rifampin MIC at 8 ug/ml after 7 days by microdilution checkerboard assay; assay type: functional; conditions: 168 h; procedure, shortened: as §2
[38] = test system: Mycobacterium tuberculosis; assay: Antibacterial activity against Mycobacterium tuberculosis H37Rv ATCC 27294T assessed as rifampin MIC at 16 ug/ml after 7 days by microdilution checkerboard assay; assay type: functional; conditions: 168 h; procedure, shortened: as §2

SMILES: CCSc1nnc(COc2ccccc2C2=NOC(c3ccc(Cl)cc3Cl)C2)n1NC(C)=O (stereo not drawn)
- MIC [1]: 2 µg/mL (≈ 3.95 µM)
- IC50 [2]: 9.7 µg/mL (≈ 19.2 µM)
- MIC [3]: 0.1 µg/mL
- MIC [4]: 12.5 µg/mL
- MIC [5]: 12.5 µg/mL
- MIC [6]: 12.5 µg/mL
- MIC [7]: 12.5 µg/mL
- MIC [8]: 6.25 µg/mL
- MIC [9]: 1.56 µg/mL
- MIC [10]: 0.39 µg/mL
- MIC [11]: 2 µg/mL
- MIC [12]: 1 µg/mL
- MIC [13]: 1 µg/mL
- MIC [14]: 1 µg/mL
- MIC [15]: 1 µg/mL
- MIC [16]: 1 µg/mL
- MIC [17]: 0.0312 µg/mL
- MIC [18]: 1 µg/mL
- MIC [19]: 1 µg/mL
- MIC [20]: 1 µg/mL
- MIC [21]: 1 µg/mL
- MIC [22]: 1 µg/mL
- MIC [23]: 8 µg/mL (≈ 15.8 µM)
- MIC [24]: 0.00156 µg/mL
- MIC [25]: 0.025 µg/mL
- MIC [26]: 0.1 µg/mL
- MIC [27]: 0.1 µg/mL
- MIC [28]: 0.1 µg/mL
- MIC [29]: 0.1 µg/mL
- MIC [30]: 0.25 µg/mL
- MIC [31]: 0.0312 µg/mL
- MIC [32]: 1 µg/mL
- MIC [33]: 0.5 µg/mL
- MIC [34]: 0.5 µg/mL
- MIC [35]: 0.25 µg/mL
- MIC [36]: 0.125 µg/mL
- MIC [37]: 0.0312 µg/mL
- MIC [38]: 0.0156 µg/mL
